One data set concerns the target T1, OXR1 (Homo sapiens, UniProt Q8N573).
T1 sequence (Q8N573 1-874): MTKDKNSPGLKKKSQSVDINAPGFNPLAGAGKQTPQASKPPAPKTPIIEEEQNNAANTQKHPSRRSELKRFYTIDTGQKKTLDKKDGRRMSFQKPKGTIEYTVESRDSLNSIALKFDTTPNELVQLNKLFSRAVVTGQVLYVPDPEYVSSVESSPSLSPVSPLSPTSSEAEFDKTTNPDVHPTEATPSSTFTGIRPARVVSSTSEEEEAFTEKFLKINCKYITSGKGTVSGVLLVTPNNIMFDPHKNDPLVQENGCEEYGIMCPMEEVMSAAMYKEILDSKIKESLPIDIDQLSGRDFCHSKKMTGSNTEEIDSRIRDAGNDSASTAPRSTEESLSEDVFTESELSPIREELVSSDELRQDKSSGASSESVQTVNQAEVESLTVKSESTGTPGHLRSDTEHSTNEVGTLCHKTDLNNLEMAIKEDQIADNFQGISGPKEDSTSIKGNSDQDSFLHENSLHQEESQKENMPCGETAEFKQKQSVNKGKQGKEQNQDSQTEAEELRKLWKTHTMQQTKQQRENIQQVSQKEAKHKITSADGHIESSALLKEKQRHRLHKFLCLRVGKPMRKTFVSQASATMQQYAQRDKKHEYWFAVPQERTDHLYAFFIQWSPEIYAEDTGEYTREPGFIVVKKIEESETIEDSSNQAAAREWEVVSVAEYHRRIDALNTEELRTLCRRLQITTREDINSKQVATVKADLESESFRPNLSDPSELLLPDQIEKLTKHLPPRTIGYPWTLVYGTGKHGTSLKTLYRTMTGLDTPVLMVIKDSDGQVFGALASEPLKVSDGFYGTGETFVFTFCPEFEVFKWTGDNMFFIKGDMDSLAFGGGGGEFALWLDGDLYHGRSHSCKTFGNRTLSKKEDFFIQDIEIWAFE
Put plainly: OXR1 degradation assay using western blot. As to conditions: 5 µM, 24 h, WI-38 IR-SCs and NCs. In kind it is cell-based. The method in brief: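 Low-passage (<25) WI-38 cells, plus senescent cells made by 15 Gy ¹³⁷Cs γ-irradiation (1.080 Gy/min). Both cultured at 37 °C, 5% CO2, then given 5 µM test compound or vehicle for 24 h. Lysed in RIPA with EDTA/EGTA and transferred to PVDF. Blocked with 5% nonfat milk/TBST. Probed overnight at 4 °C for OXR1 and β-actin, HRP secondaries, ECL/autoradiography. Quantified as mean ± SEM, n = 3.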

For data set [1], the system named is ROS production in WI-38 IR-SCs. The data set can be described thus: ROS assay with dihydrorhodamine 123, flow cytometry. In kind it is cell-based, Human. The note with it: […] treatment, DHR 123 30 min. A general note: In flow cytometry, cells or beads pass a laser one at a time.
The test system of a further data set is mice. The note with it: cited from earlier work.
The subject of another data set is WI-38 IR-SCs. Put plainly: Apoptosis assay, Annexin V / propidium iodide flow cytometry. In kind it is cell-based, Human. As to conditions: QVD 10 µM with 49 1 µM, 48 h and 72 h.

With `COc1cc(/C=C/C(=O)N2CCC=CC2=O)cc(OC)c1OC` [PL, piperlongumine], the “OXR1 levels (western blot)” value at OXR1 is “abrogated the upregulation of OXR1”. Further, in data set [1], the “ROS levels (DHR 123 fluorescence)” value is recorded as “moderate increase of the ROS levels”. In the data set on mice (mice, oral), the “maximum tolerated oral dose” value was over 1000 mg/kg. The “effective therapeutic dose for cancer” value with mice (oral dosing) is on record as at least 2.4 mg/kg.

`C=C1CCCN(C(=O)/C=C/c2cc(OC)c(OC)c(OC)c2)C1=O` [Compound 47, (E)-3-Methylene-1-(3-(3,4,5-trimethoxyphenyl)acryloyl)piperidin-2-one]: the “OXR1 levels (western blot)” value on OXR1 is reported as “selectively reduced the levels of OXR1 in SCs”.

Consider `C=C1CCCCN(C(=O)/C=C/c2cc(OC)c(OC)c(OC)c2)C1=O` [Compound 49, (E)-3-Methylene-1-(3-(3,4,5-trimethoxyphenyl)acryloyl)azepan-2-one], for which the “OXR1 levels (western blot)” value on OXR1 is “selectively reduced the levels of OXR1 in SCs”.

On to `CC(C)[C@H](NC(=O)c1ccc2ccccc2n1)C(=O)N[C@@H](CC(=O)O)C(=O)COc1c(F)cccc1F` [QVD], for which, in the data set with WI-38 IR-SCs, the “effect of pan-caspase inhibitor on 49-induced apoptosis and death” value is “significantly reduced apoptosis and partially rescued SCs from 49-induced death”.

In the case of `C=C1CCN(C(=O)/C=C/c2cc(OC)c(OC)c(OC)c2)C1=O` [Compound 48, (E)-3-Methylene-1-(3-(3,4,5-trimethoxyphenyl)acryloyl)pyrrolidin-2-one], on OXR1, the “OXR1 levels (western blot)” value is reported as “selectively reduced the levels of OXR1 in SCs”.

The values are drawn from publication PMC6087492 (Bioorganic & medicinal chemistry, 2018).
